Bioassay records as filed in PubChem BioAssay.
MC4R antagonist – human MC4R antagonism in cAMP assay; MC4R-expressing cells, MTII-stimulated cAMP, LANCE TR-FRET; inhibition, % at 6.5 µM; actives 0.48% (n = 360,000);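 active = inhibition above its plate's cutoff, the mean of tested wells on that plate plus 3 SD, cut at about 29% in these data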
Target sequence (P32245 whole entry, looked up): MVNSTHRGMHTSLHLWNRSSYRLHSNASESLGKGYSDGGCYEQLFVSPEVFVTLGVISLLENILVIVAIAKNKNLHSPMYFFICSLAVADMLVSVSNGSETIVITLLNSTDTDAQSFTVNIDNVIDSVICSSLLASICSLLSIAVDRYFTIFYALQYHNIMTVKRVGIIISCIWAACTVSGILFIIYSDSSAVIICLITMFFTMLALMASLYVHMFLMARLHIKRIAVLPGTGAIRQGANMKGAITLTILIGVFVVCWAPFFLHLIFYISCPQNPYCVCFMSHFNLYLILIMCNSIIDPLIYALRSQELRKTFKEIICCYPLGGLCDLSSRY
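material = U2OS cells stably expressing human melanocortin 4 receptor (MC4R) | also added = Melanotan II challenge | dosing = single nominal compound dose of 6.5 µM | detection = TR-FRET with Eu-cAMP and labeled anti-cAMP, 671 nm | replication = singlicate | timing = compound 30 min, challenge 1 h, detection 1 h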
F508del corr – correctors of CFTR F508del function in bronchial epithelial cells; CFBE cells, YFP halide quenching; stimulated with forskolin plus potentiator P3; % fluorescence drop versus neutral controls; activity (quench increase), % at 7.58 µM; actives 0.36% (n = 350,000); AID 720511;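 active = mean added fluorescence quench of at least 8% versus neutral control, with both replicates also reaching 8%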;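 note: cells transiently co-express mutant CFTR-F508del with the halide-sensitive YFP; corrector assay measuring rescue of mutant channel to the surface after 24 h compound exposure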
SMARCA2 activ – increases SMARCA2 function in MMTV reporter cells; MG213 cells, MMTV-luciferase reporter, dexamethasone, overnight; activation, % at 9.1 µM; actives 1% (n = 370,000); AID 652017; in the data active = activation above about 7.8%
MC4R ag barr – agonists of human melanocortin 4 receptor (MC4R) beta-arrestin; activation, % at 8.9 µM; U2OS MC4R beta-arrestin complementation, luminescence; percent of melanotan II response, DMSO zero; P32245; actives 0.98% (n = 360,000);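 active = activation above a per-plate cutoff, the mean activation of sample wells on that plate plus 3 SD, cut at about 8% in these data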
Large screens that a line does not name were inactive. Shown are actives, neighbours in structure and some others; about 2.1% of the full set was active somewhere.

COc1cc(C2CC(=O)N(c3ccc(C)cc3)C(=O)C2)cc(OC)c1OC	F508del corr 10.2
CN(C[C@H](Cc1ccccc1)N(C[C@H](Cc1ccccc1)N(CCC(C)(C)C)N=O)N=O)N=O	F508del corr 8.8
Oc1cccc2cc(Nc3ccccc3)cnc12	F508del corr 10.0
C[C@H](CO)N1C[C@H](C)[C@@H](CN(C)C(=O)Nc2cc(F)ccc2F)Oc2cc(-c3cccc(F)c3)ccc2S1(=O)=O	none (no result: MC4R antagonist, SMARCA2 activ, MC4R ag barr)
O=C(Cc1c(Cl)cccc1Cl)NCCc1ccc(Cl)cc1	MC4R ag barr 9.3 (no result: F508del corr)
O=C(O)COn1c(-c2ccccc2)nc2ccc([N+](=O)[O-])cc21	SMARCA2 activ 7.8
Cc1noc(C)c1NC(=O)Nc1ccc2c(c1)C(=O)N([C@@H](C)CO)C[C@H](C)[C@@H](CN(C)CC1CCCCC1)O2	none (no result: MC4R antagonist, SMARCA2 activ, MC4R ag barr)
C[C@H]1CN([C@@H](C)CO)C(=O)c2cc(NC(=O)CCC(F)(F)F)ccc2O[C@@H]1CN(C)C(=O)Nc1ccccc1	none (no result: MC4R antagonist, SMARCA2 activ, MC4R ag barr)
N#Cc1cc(Sc2ccccn2)c(Sc2ccccn2)cc1C#N	none (no result: F508del corr)
O=C(Nc1cccc(F)c1)N1CCCCN2[C@H](CO)[C@@H](c3ccc(C#Cc4ccccc4)cc3)[C@@H]2C1	none (no result: MC4R antagonist, SMARCA2 activ, MC4R ag barr)
CCOC(=O)[C@@H]1[C@@H]2C=C[C@]3(O2)[C@H](C(=O)NCc2ccccc2)N(CCCCCCO)C(=O)[C@@H]13	F508del corr 10 (no result: MC4R antagonist, SMARCA2 activ, MC4R ag barr)
Cc1cc(C)cc(-n2nnnc2SCC(=O)Nc2nc(-c3ccc(F)cc3)cs2)c1	MC4R ag barr 30
CCC(=O)N1C[C@H](C)[C@@H](OC)CN(C)C(=O)c2cc(NC(=O)NC(C)C)ccc2OC[C@H]1C	none (no result: MC4R antagonist, SMARCA2 activ, MC4R ag barr)
CC(C)c1ccc(S(=O)(=O)/N=C2/C=C(Sc3ncn[nH]3)C(=O)c3ccccc32)cc1	MC4R antagonist 29.4 (no result: F508del corr, SMARCA2 activ)
Cc1cccc(C)c1-n1nnnc1SCSc1nnnn1-c1c(C)cccc1C	MC4R ag barr 8.7 (no result: F508del corr)
CC(C)CCN(C)C1CCN(C(=O)Nc2ccccc2)CC1	SMARCA2 activ 7.8 (no result: MC4R antagonist, F508del corr, MC4R ag barr)
O=S(=O)(Nc1ccc2ccccc2c1)c1ccccc1	none (no result: F508del corr)
Cc1ccc(C(=O)NC(=S)NNC(=O)c2ccccc2O)cc1	F508del corr 9.7
CO[C@@H]1CN(C)C(=O)c2ccc(NC(=O)C3CC3)cc2OC[C@H](C)N(Cc2ccccc2)C[C@H]1C	none (no result: MC4R antagonist, SMARCA2 activ, MC4R ag barr)
CCC(=O)N(C)C[C@@H]1Oc2cc(C#Cc3ccccc3)ccc2S(=O)(=O)N([C@H](C)CO)C[C@H]1C	none (no result: MC4R antagonist, SMARCA2 activ, MC4R ag barr)
CCC(=O)Nc1ccc(-c2cc3ccccc3oc2=O)cc1	none
CCN(CC(=O)Nc1cc(Cl)ccc1-n1cncn1)Cc1nc2ccccc2c(=O)[nH]1	F508del corr 14
Cc1ccc(C)c(N(C)C(=O)c2cc3c(=O)[nH]c4ccc(C)cc4c3s2)c1	MC4R ag barr 9.1
Cc1ccc(COn2c(-c3ccc(Cl)cc3)nc3ccc([N+](=O)[O-])cc32)cc1	SMARCA2 activ 8.2 (no result: F508del corr)
C[C@H](CO)N1C[C@H](C)[C@H](CN(C)C(=O)Nc2ccccc2)Oc2ccc(NS(=O)(=O)c3cn(C)cn3)cc2C1=O	none (no result: MC4R antagonist, SMARCA2 activ, MC4R ag barr)
S=c1[nH]nc(-c2cccnc2)o1	none (no result: F508del corr)
Cc1nc2cc3ccccc3cc2s1	none
CCCNC(=O)C[C@@H]1CC[C@@H]2[C@@H](COc3ccc(NC(=O)c4cscn4)cc3C(=O)N2C)O1	none (no result: MC4R antagonist, SMARCA2 activ, MC4R ag barr)
O=C(Nc1ccc(N2CCN(c3ncccc3C(F)(F)F)CC2)nc1)c1cccs1	MC4R ag barr 9.6
O=S(=O)(Nc1cc(Sc2cccc3cccnc23)c(O)c2ccccc12)c1ccccc1	F508del corr 25.9 (no result: MC4R antagonist, MC4R ag barr)
CCOc1ccc(C(=O)C(CCC(CN(C)C)C(=O)c2ccc(OCC)cc2)CN(C)C)cc1 (configuration not stated)	MC4R ag barr 9.5 (no result: F508del corr)
NS(=O)(=O)c1ccc2nc(NC(=O)Nc3ccccc3F)sc2c1	none
CCN(C[C@H]1N[C@@](Cc2ccccc2)(C(=O)OC)[C@H]2C(=O)N(Cc3ccccc3)C(=O)[C@@H]12)S(=O)(=O)c1ccccc1	none
Cc1ccc(C(=O)Nc2sc3c(c2C#N)CCCCC3)cc1C	none (no result: F508del corr)
C[C@H]1CN([C@@H](C)CO)C(=O)Cc2cc(NS(=O)(=O)c3cccs3)ccc2O[C@@H]1CN(C)CC1CCCCC1	none (no result: MC4R antagonist, SMARCA2 activ, MC4R ag barr)
COCCCNc1nc2c(c(=O)[nH]c(=O)n2C)n1CCCc1ccccc1	SMARCA2 activ 7.9 (no result: F508del corr)
O=C(NCCc1ccncc1)[C@H]1[C@H](CO)[C@H]2Cn3c(ccc(-c4ccccc4)c3=O)[C@@H]1N2	none (no result: MC4R antagonist, SMARCA2 activ, MC4R ag barr)
COc1ccc(-c2coc3cc(O)cc(O)c3c2=O)cc1	none
COc1cccc2cc(C(=O)NCCN3CCOCC3)c(=O)oc12	F508del corr 9.6
Cc1cccc(C(=O)N(Cc2ccco2)c2c(N)n(Cc3ccccc3)c(=O)[nH]c2=O)c1	F508del corr 28.3
Nc1ccc2cc3ccccc3cc2c1	none
O=C(O)C[C@H]1CC[C@H](NC(=O)CCN2CCCCC2)[C@H](CO)O1	none (no result: MC4R antagonist, SMARCA2 activ, MC4R ag barr)
COc1cccc(-n2nnnc2S(C)(=O)=O)c1	MC4R antagonist 43 (no result: F508del corr, SMARCA2 activ)
C[C@H](CO)N1C[C@H](C)[C@@H](CN(C)C(=O)c2ccccn2)Oc2cc(C#Cc3ccc(F)cc3)ccc2S1(=O)=O	none (no result: MC4R antagonist, SMARCA2 activ, MC4R ag barr)
OC(c1ccccc1)c1nc(-c2cccc(C(F)(F)F)c2)cs1 (configuration not stated)	MC4R ag barr 9.5
COc1ccccc1NS(=O)(=O)c1cc(C(=O)N2CCCCCC2)ccc1C	F508del corr 18
Cc1cccc(NC(=O)CCSc2ccccc2)c1C	MC4R ag barr 8.7
CC(=O)OCC(=O)C1CCC2C3CC=C4CC(O)CCC4(C)C3CCC12C (configuration not stated)	none
C[C@@H]1CN([C@@H](C)CO)C(=O)Cc2cc(NC(=O)Nc3cccc4ccccc34)ccc2O[C@@H]1CN(C)Cc1ccc(Cl)c(Cl)c1	F508del corr 9.9 (no result: MC4R antagonist, SMARCA2 activ, MC4R ag barr)
COc1ccccc1N/C(=N/S(=O)(=O)c1ccc(C)cc1)c1ccc(Cl)cc1	MC4R antagonist 30 (no result: F508del corr)
CNC[C@@H]1Oc2ccc(N(C)C)cc2C(=O)N([C@H](C)CO)C[C@@H]1C	none (no result: MC4R antagonist, SMARCA2 activ, MC4R ag barr)
CCOc1ccc(N2C(=O)CC(Sc3nc(-c4cccs4)cc(C(F)(F)F)c3C#N)C2=O)cc1 (configuration not stated)	none (no result: F508del corr)
O=C(Cc1ccccn1)NCC[C@@H]1CC[C@@H](NC(=O)c2ccccc2F)[C@@H](CO)O1	none (no result: MC4R antagonist, SMARCA2 activ, MC4R ag barr)
CN1C(=O)c2cc(NC(=O)c3cccc(F)c3)ccc2OC[C@H]2O[C@H](CC(=O)NCc3ccccc3)CC[C@H]21	none (no result: MC4R antagonist, SMARCA2 activ, MC4R ag barr)
CO[C@H]1CN(C)C(=O)c2cc(NC(=O)Nc3cccc(F)c3)ccc2OC[C@H](C)N(C)C[C@@H]1C	none (no result: MC4R antagonist, SMARCA2 activ, MC4R ag barr)
Cc1ccc(S(=O)(=O)Nc2ccc3c(c2)C(=O)N([C@@H](C)CO)C[C@@H](C)[C@H](CN(C)C(=O)C2CCCCC2)OCCCC[C@@H](C)O3)cc1	none (no result: MC4R antagonist, SMARCA2 activ, MC4R ag barr)
C[C@@H]1CN([C@H](C)CO)C(=O)c2cc(/C=C/c3ccccc3)cnc2O[C@H]1CN(C)C(=O)Nc1ccc(C(F)(F)F)cc1	none (no result: MC4R antagonist, SMARCA2 activ, MC4R ag barr)
CC(C)(C)c1cc(NC(=O)Nc2ccccc2OC(F)(F)F)no1	MC4R ag barr 8.7
